Molecules are shown by their SMILES.

This series can be described thus: Toxicity liver stage against HepG2, at 10uM. It counts as cell-based. The arrangement: test concentration 10 uM, cell line HepG2-A16-CD81EGFP. As to conditions: human, HepG2-A16-CD81EGFP cells; read-out: INHIBITION
In a few lines:
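Uninfected HepG2-A16-CD81EGFP cells, 3 × 10^3 per well, 1536-well, plated on prespotted compound at 10 μM final, parasite-free screening media added to match infected plates; puromycin 10 μM positive, DMSO 0.5% negative; run in parallel with 48 h PbLuc assay at 37 °C, 5% CO2; viability by CellTiter-Glo luminescence, normalized to controls.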
Consider `COC(=O)C1CCCCN1C(=O)c1ccccc1F` (configuration not stated), for which the cytotoxicity at 10 µM amounted to 8.96%.

For the compound `CN1CC(c2ccccc2)C2(CCN(C(=O)c3cccn3C)CC2)C1=O` (configuration not stated), the cytotoxicity at 10 µM turned out to be 3.83%. To `O=C(NCCOCCO)c1cccnc1Oc1ccc(Cl)cc1` belongs 1.38%; to `O=C(NC1CC1)N1CCc2ncc(CN3CCOCC3)n2CC1`, -76.5%; to `Cc1csc(N2CCCN(C(=O)C(C)n3ccnc3)CC2)n1` (configuration not stated), -9.46%. To `Cc1nc(CN(C)C2CCN(Cc3ccc(C(N)=O)cc3)C2)no1` (configuration not stated) belongs -12.7%; to `Cc1ncc(CN(C)C(=O)c2ccc3c(c2O)OC(C)(C)C3)s1`, 6.93%; to `CC(Cn1cccn1)NCCS(=O)(=O)c1ccccc1` (configuration not stated), -3.63%.

Turning to `Clc1cccnc1N1CCC(C2CCN(Cc3cccnc3)CC2)C1` (configuration not stated), the cytotoxicity at 10 µM is 2.92%. With `CN1CCN(C[C@H]2CN3CC[C@H]2C[C@@H]3CNC(=O)c2ccco2)CC1`, the cytotoxicity at 10 µM was -6.35%. As for `CN(C(=O)c1ccc(OCC(F)F)nc1)c1ccc2c(c1)CCO2`, the cytotoxicity at 10 µM amounted to 13.6%. To `CC1=C(C(=O)NCc2cccnc2-n2cnc3ccccc32)OCCO1` belongs -2%; to `CCOC(=O)C1(Cc2cccc(OC)c2)CCCN(Cc2ncc[nH]2)C1` (configuration not stated), 3.86%; to `O=C1N(C2CCCCC2)C[C@H]2CN(C3CCC3)CCN12`, 6.44%.

On to `CCc1nnc(C(C)N2CCN(CCC(=O)NC3CC3)CC2)o1` (configuration not stated), for which the cytotoxicity at 10 µM was 16%. In the case of `CN(CCn1cncc1-c1cnc(N2CCOCC2)nc1)C1CCCC1`, the cytotoxicity at 10 µM was 7.25%.

In the case of `CC(=O)c1cccc(-c2nc3c([nH]2)CCNC3)c1F`, the cytotoxicity at 10 µM was -50.5%. For `CCN1CCN(C(=O)c2cnc(Cc3c(Cl)cccc3Cl)nc2O)CC1` the value was 2.57%; for `CC(C)C1CN(S(C)(=O)=O)CCCN1Cc1ccc(F)cc1` (configuration not stated), 1.81%; for `O=C(NCC1CCOC1)c1csc(-c2cccc(Cl)c2)n1` (configuration not stated), -7.41%. To `O=C(CSC(F)(F)F)N1CCC2(CCCN(C3CCOCC3)C2=O)C1` (configuration not stated) belongs -128%; to `CCOc1ccc(Br)cc1C1CCCN1` (configuration not stated), 5.01%; to `N#Cc1ccc(C(=O)N(Cc2ccncc2)C2CC2)cc1`, -8.53%. On to `Cc1csc(CCNC(=O)N2CCC(C(N)=O)CC2)n1`, for which the cytotoxicity at 10 µM was -2.71%. To `COCCS(=O)(=O)c1ncc(CN(C)C)n1Cc1ccccc1` belongs 3.19%.

Turning to `NC(=O)C1CCCN(Cc2c(-c3ccco3)[nH]c3ncccc23)C1` (configuration not stated), the cytotoxicity at 10 µM was found to be 3.91%.

Regarding `CCS(=O)(=O)N1C[C@H]2CN(Cc3cccc(C)c3)C(=O)[C@H]2C1`, the cytotoxicity at 10 µM turned out to be 2.9%. For `COc1cc(C)c(S(=O)(=O)CC(=O)N(C)C2CC2)cc1OC` the value was -3.81%; for `Cc1nc2c(c(NC(C)C)n1)CCN(C(=O)c1ccno1)CC2`, 7.77%; for `Cc1nc(C)n(C2CCCN(C(=O)c3c[nH]c(C(C)C)n3)C2)n1` (configuration not stated), -19.9%. For `CN(C)C(=O)CCCS(=O)(=O)Cc1cc(Cl)c2c(c1)OCCO2` the value was 2.47%; for `Cc1ccccc1-n1cc(CN(C)C(=O)CC2C(=O)NCCN2C)cn1` (configuration not stated), 6.89%.

With `CN(C)CCn1c2c(ccc1=O)CCN(C(=O)c1ccoc1)CC2`, the cytotoxicity at 10 µM was determined as 6.2%. For `COCCN(Cc1nccs1)C(=O)c1c(C)cc(C)[nH]c1=O` the value was 0.0773%; for `c1cc(OCc2ccc3c(c2)OCCO3)ccc1CNC1CC1`, -0.73%; for `Cc1ccccc1C(=O)N1CCC2(CCC(C(=O)NCC3CC3)O2)CC1` (configuration not stated), -3.28%. For `COc1cc(Br)cc(CNC2CCCNC2=O)c1O` (configuration not stated) the value was 2.37%; for `NC(=O)CC1CCCCN1C(=O)Cc1cccc(Br)c1` (configuration not stated), 1.77%; for `CCCN1CCc2nc(SCc3c(C)cc(C)cc3C)[nH]c(=O)c2C1`, -2.33%. To `Cc1c(C)n(Cc2ccncc2)c2nc3c(c(N)c12)CCCC3` belongs 1.4%; to `CC(C)C(C(=O)NC1CC1)n1cnc2cc(F)c(F)cc21` (configuration not stated), 15.3%.

As for `Fc1cccc(Cl)c1CN1CCC(c2n[nH]c3ncccc23)CC1`, the cytotoxicity at 10 µM is -13.7%. Take `CC(C)NC(=O)c1cc(Br)c2c(c1)OCCO2`: the cytotoxicity at 10 µM was -13.3%. Turning to `Cc1ccc(OC2CCN(C(=O)Cc3c(C)[nH]c(=O)[nH]c3=O)CC2)cc1`, the cytotoxicity at 10 µM came to 6.45%.

`CC(=O)N1CCCC(c2ccnc(N(C)C)n2)C1` (configuration not stated): the cytotoxicity at 10 µM was -16.2%.

In the case of `CC(=O)N(C)C(c1cccnc1)c1ccc(F)c(F)c1` (configuration not stated), the cytotoxicity at 10 µM was -7.69%. As to `Cc1cc(C[S+]([O-])Cc2ccccc2C)no1` (configuration not stated), the cytotoxicity at 10 µM amounted to 9.13%. For `Cc1cccc(S(=O)(=O)N2C[C@@H]3C[C@H](C(=O)NCC(C)C)[C@H](C2)O3)c1`, the cytotoxicity at 10 µM is 6.53%. To `CC(=O)N1CCOC2(CCN(C(=O)c3cnoc3C)CC2)C1` belongs -0.0788%; to `Cc1n[nH]c2c1C(c1cccnc1)SCC(=O)N2` (configuration not stated), -7.46%. To `Cc1cnn(CC2CCCN2C(=O)Cc2ccc(C)nc2)c1` (configuration not stated) belongs -1.64%. For `c1csc(CN2CCCC3(COCCN(c4cnccn4)C3)C2)c1` (configuration not stated) the value was -68.7%. Turning to `CN(CCOCC1CC1)C(=O)Nc1ccc([S+](C)[O-])cc1` (configuration not stated), the cytotoxicity at 10 µM came out at 19.4%.

As to `O=C(COCC1CC1)Nc1ccn(Cc2cccc3cccnc23)n1`, the cytotoxicity at 10 µM was 13.9%.

For the compound `CCCS(=O)(=O)N1CCN(CC(F)(F)F)CC1`, the cytotoxicity at 10 µM is -3.29%.

Consider `CCNC(=O)c1c2c(N3CCN(C)CC3)ncnc2n2ccccc12`, for which the cytotoxicity at 10 µM was -74.8%. To `COc1ccc(Nc2c[nH]c(=O)[nH]c2=O)cc1` belongs 14.2%; to `COc1ccc(CN(C)CC(=O)c2ccc3[nH]c(=O)[nH]c3c2)cc1F`, 8.51%. In the case of `Cc1ccc(-c2ccnc(N[C@H]3COC[C@@H]3N3CCCC3)n2)c(C)n1`, the cytotoxicity at 10 µM was -1.45%. For `CNc1cc(C2CN(C(=O)c3ccccc3)CCO2)nc(C)n1` (configuration not stated) the value was 6.1%; for `COC(=O)C1(NCc2nc(C)c(C)o2)CCC(C)CC1` (configuration not stated), -5.54%; for `c1cnc(NC2COC3(CCN(Cc4cc[nH]n4)CC3)C2)nc1` (configuration not stated), -1.17%.

As for `O=C(c1cnc(O)cn1)N1CCCC1c1nc2cc(F)ccc2[nH]1` (configuration not stated), the cytotoxicity at 10 µM amounted to 7.72%. For `Cc1csc(Nc2cc(C3CN(C(C)C)C3)nc(C)n2)n1` the value was -7.56%; for `CCc1nc2n(n1)CC(NCC(=O)Nc1cc(C)nn1C)CC2` (configuration not stated), -10.7%; for `Cc1nccc(CNC(=O)N2CCN(Cc3ccccc3)C[C@H]2C)n1`, -128%. To `NC(=O)C1CCCN1Cc1ccccc1NC(=O)Cc1cccs1` (configuration not stated) belongs 7.31%; to `Cc1cccc(S(=O)(=O)N2CSCC2C(=O)NC(C)(C)C)c1` (configuration not stated), -3.75%. For `CC(c1ccco1)N(C(=O)c1cccc(C#N)c1)C1CC1` (configuration not stated) the value was 1.18%; for `C1CCC(c2nnc3sc(C4CCOC4)nn23)C1` (configuration not stated), -2.16%. As for `Cc1n[nH]cc1CNC1(c2ccc(F)cc2)CCCC1`, the cytotoxicity at 10 µM amounted to 9.56%.

Turning to `CC1(C(=O)N2CCSCC2)CNCCO1` (configuration not stated), the cytotoxicity at 10 µM came out at 4.79%.
